SR-BI DiI-HDL act: activators of SR-BI mediated HDL lipid uptake. 320,000 tested, 0.096% active. CHO ldlA[mSR-BI] cells, DiI-HDL uptake fluorescence, 3 h; 100 = double the neutral-control signal. activation, % at 12.5 µM;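 active means mean replicate activation of at least 60% and every replicate at or above 60%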
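System: CHO ldlA[mSR-BI] cells / Medium: HEPES-buffered (25 mM, pH 7.4) F12 plus 0.5% BSA / Probe or stimulus: labelled HDL, 10 µg/mL / Doses: single compound concentration, delivered by pin transfer / Schedule: 3 h, 37 °C / Measured by: DiI fluorescence, bottom read / Measure: cell-associated DiI fluorescence as measure of HDL uptake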
NSD2 HMT inh: inhibitors of human histone methyltransferase NSD2; inhibition, % at 12.5 µM; O96028; NSD2 peptide methylation, AlphaScreen, 120 min; 310,000 tested, 0.54% active; AID 743445; in the data active means inhibition above about 50%
SR-BI HDL uptake: blocks mouse SR-BI lipid uptake from DiI-HDL; ldlA[mSR-BI] CHO cells, DiI-HDL uptake fluorescence, 3 h; inhibition, % at 12.5 µM; 320,000 tested, 0.96% active;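 active means mean replicate inhibition of at least 70% and a set share of replicates each scoring 70 or more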
ARNT-TACC3 inh: ARNT/TACC3 interaction disruption. AlphaScreen His-ARNT PAS-B/GST-TACC3 binding, luminescence; TACC3 fragment carries E629A point mutation. inhibition, % at 9.99 µM. 390,000 tested, 0.66% active;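 active means mean inhibition of replicates at least 50% and at least half of replicates each reaching 50%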
Xi reactivation: X-chromosome reactivation activator; XiGFP mouse fibroblasts, % GFP-positive cells imaging, 3 d; cells co-treated with 5-aza-dC sensitizer; scaled so ellipticine positive control = 100%; activation, % at 7.58 µM; 360,000 tested, 0.055% active; AID 743238;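 active means mean normalized replicate activation at least 10% and every replicate at or above 10%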
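Material: XiGFP fibroblasts, SV40-immortalized. Buffer or medium: DMEM plus 5-aza-dC sensitizer. Compound: single concentration per compound, delivered by pin transfer. Times: 3 days compound exposure. Controls: ellipticine 6 µM.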
sPLA2-III inh: Inhibits HGIII-sPLA2 liposome hydrolysis, primary screen; Q9NZ20; QFRET BODIPY PC-A2 liposome hydrolysis, fluorescence; inhibition, % at 12.2 µM; 370,000 tested, 0.56% active; AID 743126;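 active means inhibition above mean plus 3 SD of compounds lying within the high and low control bounds, cut at about 19% in these data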
Target sequence (Q9NZ20 whole entry, looked up): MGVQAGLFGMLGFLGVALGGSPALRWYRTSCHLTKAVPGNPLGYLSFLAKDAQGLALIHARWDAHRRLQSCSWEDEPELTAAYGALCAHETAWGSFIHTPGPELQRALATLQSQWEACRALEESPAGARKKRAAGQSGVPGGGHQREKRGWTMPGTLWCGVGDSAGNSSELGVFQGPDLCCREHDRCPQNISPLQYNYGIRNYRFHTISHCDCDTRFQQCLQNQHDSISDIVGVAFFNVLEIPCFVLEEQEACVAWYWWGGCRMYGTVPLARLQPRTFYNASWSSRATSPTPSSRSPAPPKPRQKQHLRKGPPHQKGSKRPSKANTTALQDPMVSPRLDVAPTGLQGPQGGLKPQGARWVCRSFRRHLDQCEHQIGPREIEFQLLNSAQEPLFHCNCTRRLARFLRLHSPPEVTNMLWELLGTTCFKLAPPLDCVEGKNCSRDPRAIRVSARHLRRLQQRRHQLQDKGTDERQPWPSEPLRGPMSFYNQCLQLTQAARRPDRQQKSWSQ
Hits are given with their value. Hits are enriched below; roughly 2% of the tested compounds scored in any of these assays.

What do the screens show for `O=C(Nc1nc(-c2ccccc2)cs1)c1ccc2c(c1)S(=O)(=O)c1ccccc1C2=O`?
SR-BI DiI-HDL act: inactive; NSD2 HMT inh: inactive; SR-BI HDL uptake: inactive; Xi reactivation: inactive; sPLA2-III inh: inactive

How did CCOC(=O)N1CCN(C(=O)c2ccc([N+](=O)[O-])cc2Cl)CC1 do in these assays?
SR-BI DiI-HDL act: inactive; NSD2 HMT inh: inactive; SR-BI HDL uptake: inactive; ARNT-TACC3 inh: inactive; Xi reactivation: inactive; sPLA2-III inh: inactive

How did COc1ccc(C(=O)Nc2ccc(N3CCOCC3)cc2)cc1S(=O)(=O)N1CCCC1 do in these assays?
SR-BI DiI-HDL act: inactive; NSD2 HMT inh: inactive; SR-BI HDL uptake: inactive; ARNT-TACC3 inh: inactive; Xi reactivation: inactive; sPLA2-III inh: inactive

How did CCN(CC)S(=O)(=O)c1cccc(C(=O)N/N=C/c2c(C)nn(-c3ccccc3)c2Cl)c1 do in these assays?
SR-BI DiI-HDL act: inactive; NSD2 HMT inh: inactive; SR-BI HDL uptake: 73; ARNT-TACC3 inh: inactive; Xi reactivation: inactive; sPLA2-III inh: inactive

Results for Cc1ccnc(NC(c2cccnc2)c2ccc3cccnc3c2O)c1 (centres undefined) ?
SR-BI DiI-HDL act: inactive; NSD2 HMT inh: inactive; SR-BI HDL uptake: inactive; ARNT-TACC3 inh: 61; Xi reactivation: inactive; sPLA2-III inh: inactive

What do the screens show for `CC(C)NC(=O)NCC[C@H]1CC[C@H](NS(=O)(=O)c2ccccc2)[C@@H](CO)O1`?
Xi reactivation: inactive

Results for CCN1CCN(c2cc(C)c3cc(NC(=O)c4cccc(OC)c4)ccc3n2)CC1 ?
ARNT-TACC3 inh: inactive; Xi reactivation: inactive; sPLA2-III inh: inactive

Results for CCCNC(=S)N1CCN(c2nc(C)nc3sc4c(c23)CCCC4)CC1 ?
SR-BI DiI-HDL act: inactive; NSD2 HMT inh: inactive; SR-BI HDL uptake: 73; ARNT-TACC3 inh: inactive; Xi reactivation: inactive; sPLA2-III inh: inactive

Results for CCN(C(=O)COC(=O)c1ccccc1O)c1nc2ccccc2s1 ?
SR-BI DiI-HDL act: inactive; NSD2 HMT inh: inactive; SR-BI HDL uptake: inactive; ARNT-TACC3 inh: inactive; Xi reactivation: inactive; sPLA2-III inh: inactive

What do the screens show for `O=C(Nc1nnc(S(=O)(=O)N2CCCC2)s1)c1ccccc1Br`?
SR-BI DiI-HDL act: inactive; SR-BI HDL uptake: inactive; ARNT-TACC3 inh: inactive; Xi reactivation: inactive; sPLA2-III inh: inactive

Results for COc1cc(/C=C2\COC/C(=C\c3cc(OC)c(OC)c(OC)c3)C2=O)cc(OC)c1OC ?
SR-BI DiI-HDL act: inactive; NSD2 HMT inh: inactive; SR-BI HDL uptake: 83.3; ARNT-TACC3 inh: inactive; Xi reactivation: inactive; sPLA2-III inh: inactive

What do the screens show for `CC(=O)c1ccc(OCC(=O)N2CCN(S(=O)(=O)c3ccc(C)cc3C)CC2)cc1`?
SR-BI DiI-HDL act: inactive; NSD2 HMT inh: inactive; SR-BI HDL uptake: inactive; ARNT-TACC3 inh: inactive; Xi reactivation: inactive; sPLA2-III inh: inactive

Results for OCc1ccnc2c(O)cccc12 ?
SR-BI DiI-HDL act: inactive; NSD2 HMT inh: inactive; SR-BI HDL uptake: inactive; ARNT-TACC3 inh: 66; sPLA2-III inh: inactive

How did NC(=O)CSc1nnc(-c2ccccn2)n1N do in these assays?
SR-BI DiI-HDL act: inactive; NSD2 HMT inh: inactive; SR-BI HDL uptake: inactive; ARNT-TACC3 inh: 45; Xi reactivation: inactive; sPLA2-III inh: inactive

How did Oc1ccc(CCc2c(F)cccc2F)c2cccnc12 do in these assays?
NSD2 HMT inh: inactive; sPLA2-III inh: inactive

What do the screens show for `O=C(N/N=C/c1cc(Cl)ccc1O)c1ccc(Br)cc1`?
SR-BI DiI-HDL act: inactive; NSD2 HMT inh: inactive; SR-BI HDL uptake: 135; ARNT-TACC3 inh: inactive; Xi reactivation: inactive; sPLA2-III inh: inactive

How did CCOc1cc(N2CCOCC2)c(OCC)cc1NC(=O)COc1ncnc2ccccc12 do in these assays?
SR-BI DiI-HDL act: inactive; NSD2 HMT inh: inactive; SR-BI HDL uptake: inactive; ARNT-TACC3 inh: inactive; sPLA2-III inh: inactive

What do the screens show for `CCOC(=O)C(C)Sc1ncnc2c1c(-c1ccccc1)cn2-c1ccc(OC)cc1` (centres undefined)?
SR-BI DiI-HDL act: inactive; NSD2 HMT inh: inactive; SR-BI HDL uptake: inactive; ARNT-TACC3 inh: inactive; Xi reactivation: inactive; sPLA2-III inh: inactive

How did Cc1cc(=O)oc2c3c(cc(OCC(=O)N4CCC[C@H]4C(=O)O)c12)OC(C)(C)CC3 do in these assays?
SR-BI DiI-HDL act: inactive; SR-BI HDL uptake: inactive; ARNT-TACC3 inh: 32; sPLA2-III inh: inactive
